From ChEMBL document CHEMBL1146049, “Novel dual inhibitors of calpain and lipid peroxidation with enhanced cellular activity” (Bioorg Med Chem Lett, 2006)
Calls of active or inactive are those of the source. The calls are words filed in the database; no cut-off is given here.

Columns and labels:
Calpain 1 [1] = biological target: Calpain 1 (Homo sapiens, UniProt P07384); assay: (§1) Inhibition of isolated human calpain1; format: protein-complex assay
How it was run: (§2)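 Isolated human calpain 1 enzyme assay with Suc-Leu-Tyr-AMC as substrate; IC50 determined.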

[2] = Inhibition of maitotoxin induced intracellular calpain in glioma C6 cells; format: functional, cell-based; conditions: Rattus norvegicus
How it was run: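 Rat glioma C6 cells were exposed to compound for 4 h, the last 3 h with maitotoxin to activate calpain. Intracellular calpain activity was read as cleavage of the fluorogenic substrate Suc-Leu-Tyr-AMC. IC50 values are means of three experiments.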

[3] = biological target: Chymotrypsinogen A (Bos taurus) (UniProt P00766); assay: Inhibition of alpha chymotrypsin
Caspase-3 (Homo sapiens) = biological target: T1, Caspase-3 (Homo sapiens) (UniProt P42574); assay: Inhibition of caspase3
T1 sequence (whole entry): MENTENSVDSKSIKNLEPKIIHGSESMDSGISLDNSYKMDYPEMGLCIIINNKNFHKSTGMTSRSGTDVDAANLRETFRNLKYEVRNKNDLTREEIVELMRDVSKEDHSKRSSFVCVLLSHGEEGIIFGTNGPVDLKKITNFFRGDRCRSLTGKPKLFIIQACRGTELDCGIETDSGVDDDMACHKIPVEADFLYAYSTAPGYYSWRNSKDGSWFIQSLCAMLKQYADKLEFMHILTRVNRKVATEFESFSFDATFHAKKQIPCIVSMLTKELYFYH

[4] = Ratio of pIC50 (rat calpain/human calpain 1)
How it was run: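 pRatio = −log(intracellular calpain IC50 / human calpain 1 IC50). The intracellular IC50 comes from glioma C6 cells, which were exposed to compound for 4 h in total, including 3 h with maitotoxin to induce calpain activation, with Suc-Leu-Tyr-AMC as substrate. The enzymatic IC50 comes from isolated human calpain 1 with the same substrate.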

[5] = biological target: Cathepsin B (Homo sapiens) (UniProt P07858); assay: Inhibition of cathepsinB
[6] = test system: Radical scavenging activity; assay: Inhibition of ferrous induced lipid peroxidation in rat brain microsomes; format: functional
Calpain 1 [7] = biological target: T2, Calpain 1 (Homo sapiens, UniProt P04632+P07384); assay: as §1; format: protein-complex assay; how it was run: as §2
T2 sequence (P04632 whole entry): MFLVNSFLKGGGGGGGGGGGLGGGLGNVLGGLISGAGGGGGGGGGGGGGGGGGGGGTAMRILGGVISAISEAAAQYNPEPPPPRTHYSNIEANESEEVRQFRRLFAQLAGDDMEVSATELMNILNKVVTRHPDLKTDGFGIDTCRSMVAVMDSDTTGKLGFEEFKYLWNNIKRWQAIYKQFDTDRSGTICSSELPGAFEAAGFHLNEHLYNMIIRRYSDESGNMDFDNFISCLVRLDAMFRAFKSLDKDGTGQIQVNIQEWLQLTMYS
T2 sequence (P07384 whole entry): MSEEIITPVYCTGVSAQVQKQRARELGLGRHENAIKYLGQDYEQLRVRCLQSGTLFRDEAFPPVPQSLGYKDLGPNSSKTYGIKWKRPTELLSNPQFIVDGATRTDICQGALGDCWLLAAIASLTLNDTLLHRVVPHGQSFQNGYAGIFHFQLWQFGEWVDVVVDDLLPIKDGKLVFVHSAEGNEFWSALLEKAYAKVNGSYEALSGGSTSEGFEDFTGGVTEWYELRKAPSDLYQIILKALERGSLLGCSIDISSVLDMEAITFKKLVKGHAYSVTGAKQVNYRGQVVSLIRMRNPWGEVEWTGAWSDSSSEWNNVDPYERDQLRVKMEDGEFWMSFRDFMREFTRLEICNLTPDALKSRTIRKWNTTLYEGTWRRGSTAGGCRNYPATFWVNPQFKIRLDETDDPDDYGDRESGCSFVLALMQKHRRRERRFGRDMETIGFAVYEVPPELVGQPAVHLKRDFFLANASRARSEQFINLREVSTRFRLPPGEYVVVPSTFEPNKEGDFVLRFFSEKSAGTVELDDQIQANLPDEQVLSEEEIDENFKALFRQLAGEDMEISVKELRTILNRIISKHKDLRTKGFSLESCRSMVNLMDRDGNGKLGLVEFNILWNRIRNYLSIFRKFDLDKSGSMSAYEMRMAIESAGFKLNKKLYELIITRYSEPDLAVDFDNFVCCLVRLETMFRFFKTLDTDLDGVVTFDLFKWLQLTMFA

SMILES	IC50 (Calpain 1 [1])	IC50 [2]	Activity [3]	Activity (Caspase-3 (Homo sapiens))	Negative log of IC50 ratio (cellular/enzyme) [4]	Activity [5]	IC50 [6]	IC50 (Calpain 1 [7])
CC(C)C[C@H](NC(=O)COc1ccc2c(c1)Nc1ccccc1S2)C(=O)N[C@@H](CC(C)C)C(=O)N[C@H]1CCOC1O (stereo in doubt; 6d-08) [listing 1 of 2 here]	105 nM	600 nM						
CC(C)C[C@H](NC(=O)[C@H](CO)NC(=O)COc1ccc2c(c1)Nc1ccccc1S2)C(=O)N[C@H]1CCOC1O (some centres not stated)	48.7 nM	3000 nM	inactive	inactive	1.21	Active		
CC(C)C[C@H](NC(=O)C(C)(C)NC(=O)COc1ccc2c(c1)Nc1ccccc1S2)C(=O)N[C@H]1CCOC1O (some centres not stated)	138 nM	30000 nM	inactive	inactive	0.66	Active		
CC(C)C[C@H](NC(=O)COc1ccc2c(c1)Nc1ccccc1S2)C(=O)N[C@@H](CC(C)C)C(=O)N[C@H]1CCOC1O (stereo in doubt; 6d-08) [listing 2 of 2 here]			inactive	inactive	2.24	Active		
CC(C)C[C@H](NC(=O)[C@H](C)NC(=O)COc1ccc2c(c1)Nc1ccccc1S2)C(=O)N[C@H]1CCOC1O (some centres not stated)	25 nM	15000 nM	inactive	inactive	0.22	Active		
CC(C)C[C@H](NC(=O)Cc1ccc2c(c1)Nc1ccccc1S2)C(=O)N[C@@H](CC(C)C)C(=O)N[C@H]1CCOC1O (some centres not stated)	55.4 nM	2500 nM					966 nM	
CC(C)C[C@H](NC(=O)CNC(=O)COc1ccc2c(c1)Nc1ccccc1S2)C(=O)N[C@H]1CCOC1O (some centres not stated)	8 nM	63000 nM	inactive	inactive	-0.9	Active		
CC(C)C[C@H](NC(=O)c1ccc2c(c1)Nc1ccccc1S2)C(=O)N[C@@H](CC(C)C)C(=O)N[C@H]1CCOC1O (some centres not stated)	85.5 nM	1800 nM					1100 nM	
CC(C)C[C@H](NC(=O)[C@H](NC(=O)COc1ccc2c(c1)Nc1ccccc1S2)C(C)C)C(=O)N[C@H]1CCOC1O (some centres not stated)	553 nM	16000 nM	inactive	inactive	1.54	Active		
CC(C)C[C@H](NC(=O)[C@@H](NC(=O)COc1ccc2c(c1)Nc1ccccc1S2)c1ccccc1)C(=O)N[C@H]1CCOC1O (some centres not stated)	222 nM	5000 nM	inactive	inactive	1.65	Active		
CCC[C@H](NC(=O)COc1ccc2c(c1)Nc1ccccc1S2)C(=O)N[C@@H](CC(C)C)C(=O)N[C@H]1CCOC1O (some centres not stated)	151 nM	600 nM	inactive	inactive	2.4	Active		
Cc1cc(C(C)(C)C)c(O)c(C(C)(C)C)c1 [BUTYLATED HYDROXYTOLUENE]							3250 nM	
CC(C)C[C@H](NC(=O)COc1ccc2c(c1)Nc1ccccc1S2)C(=O)N[C@@H](CC(C)C)C(=O)N[C@H]1CCOC1O (stereo in doubt; 6d)							333 nM	105 nM
CC(C)C[C@H](NC(=O)[C@@H](NC(=O)COc1ccc2c(c1)Nc1ccccc1S2)C(C)(C)C)C(=O)N[C@H]1CCOC1O (some centres not stated)	354 nM	4000 nM	inactive	inactive	1.95	Active		
CC(=O)OC1OCC[C@@H]1NC(=O)[C@H](CC(C)C)NC(=O)[C@H](CC(C)C)NC(=O)c1ccc2c(c1)Nc1ccccc1S2 (some centres not stated)	905 nM	1700 nM					2310 nM	
CC(C)C[C@H](NC(=O)[C@@H](NC(=O)COc1ccc2c(c1)Nc1ccccc1S2)[C@H](C)O)C(=O)N[C@H]1CCOC1O (some centres not stated)	38 nM	2000 nM	inactive	inactive	1.28	Active		
CC(C)C[C@H](NC(=O)[C@@H](NC(=O)COc1ccc2c(c1)Nc1ccccc1S2)C(C)C)C(=O)N[C@H]1CCOC1O (some centres not stated)	75.9 nM	1000 nM	inactive	inactive	1.88	Active		
CC[C@H](NC(=O)COc1ccc2c(c1)Nc1ccccc1S2)C(=O)N[C@@H](CC(C)C)C(=O)N[C@H]1CCOC1O (some centres not stated)	88.6 nM	800 nM	inactive	inactive	2.05	Active		
CC(C)C[C@H](NC(=O)CCc1ccc2c(c1)Nc1ccccc1S2)C(=O)N[C@@H](CC(C)C)C(=O)N[C@H]1CCOC1O (some centres not stated)	150 nM	10000 nM					3300 nM	
